# Assay results: ChEMBL document CHEMBL5338825, “Structure-Based Discovery of Inhibitors of the SARS-CoV-2 Nsp14 N7-Methyltransferase” (J Med Chem, 2023)
# The source made the active and inactive calls. The rule behind the calls is not given here.
# Legend:
# [1] = target: Replicase polyprotein 1ab (Severe acute respiratory syndrome coronavirus 2, UniProt P0DTD1); assay: Inhibition of N-terminal 6His/SUMO-tagged SARS-CoV-2 NSP14 expressed in Escherichia coli Rosetta 2 (DE3) PlysS cells using 5'GpppACCCCCCCCC-Biotin 3' and 3H-SAM as substrates incubated for 30 mins by TopCount scintillation proximity assay
# [2] = target: Replicase polyprotein 1ab (Severe acute respiratory syndrome coronavirus 2) (UniProt P0DTD1); assay: Inhibition of N-terminal 6His/SUMO-tagged SARS-CoV-2 NSP14 expressed in Escherichia coli Rosetta 2 (DE3) PlysS cells using 5'GpppACCCCCCCCC-Biotin 3' and 3H-SAM as substrates at 100 uM incubated for 30 mins by TopCount scintillation proximity assay relative to control
# [3] = target: Replicase polyprotein 1ab (Severe acute respiratory syndrome coronavirus 2) (UniProt P0DTD1); assay: Reversible binding affinity to Cys387 of N-terminal 6His/SUMO-tagged SARS-CoV-2 NSP14 expressed in Escherichia coli Rosetta 2 (DE3) PlysS cells using 5'GpppACCCCCCCCC-Biotin 3' and 3H-SAM as substrates incubated for 2 hrs by mass spectrometry analysis
# In short: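 Nsp14 incubated with 20-fold molar excess of compound for 2 h at 20 °C, then taken into 0.1% formic acid. Separated by HPLC on a 5–95% acetonitrile/water gradient and analysed by ESI time-of-flight MS for protein mass shift.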
# [4] = target: Replicase polyprotein 1ab (Severe acute respiratory syndrome coronavirus 2) (UniProt P0DTD1); assay: Reversible covalent inhibition of N-terminal 6His/SUMO-tagged SARS-CoV-2 NSP14 expressed in Escherichia coli Rosetta 2 (DE3) PlysS cells using 5'GpppACCCCCCCCC-Biotin 3' and 3H-SAM as substrates at 10 fold IC50 concentration incubated for 60 mins by rapid dilution method
# In short: (§1)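 Jump dilution: Nsp14 at 100-fold its assay concentration (assay level 1.5 nM) preincubated with compound for 1 h at room temperature. Then diluted 100-fold into assay buffer containing RNA substrate and SAM, and recovery of methyltransferase activity monitored.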
# [5] = target: Histone-lysine N-methyltransferase EHMT2 (Homo sapiens, UniProt Q96KQ7); assay: Inhibition of human G9a using biotin-tagged Histone H3 and 3H-SAM as substrate incubated for 1 hrs by TopCount scintillation proximity assay
# In short: (§2)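 Radiometric concentration–response for IC50, run on panel methyltransferases showing more than 50% inhibition at a 10 μM screen. Triplicate.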
# [6] = target: Histone-lysine N-methyltransferase EHMT1 (Homo sapiens, UniProt Q9H9B1); assay: Inhibition of human GLP using biotin-tagged Histone H3 and 3H-SAM as substrate incubated for 1 hrs by TopCount scintillation proximity assay; in short: as §2
# [7] = Aggregation property of the compound in KPi buffer at pH 7.0 assessed as formation of colloid-like particles at 3.8 uM by dynamic light scattering analysis; assay type: physicochemical; settings: pH 7, 3.8 µM
# In short: (§3)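 Compounds diluted as 8-point half-log series in filtered 50 mM KPi, pH 7.0, with 1% v/v DMSO final. Particles detected by dynamic light scattering, triplicate at each concentration. CAC taken as the intersection of separate nonlinear fits to aggregating (>10^6 scattering intensity) and non-aggregating data.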
# Bacteria [8] = assay: Inhibition of beta-lactamase AmpC (unknown origin) at 3.8 uM pre-incubated with compound for 5 mins followed by substrate addition and measured after 1.5 mins by absorbance based plate reader analysis; settings: time 6.5 min
# In short: (§4)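 AmpC at 2 nM preincubated 5 min with compound at room temperature in 50 mM KPi, pH 7.0, with 1% v/v DMSO. Started with 50 μM CENTA (read at 405 nm) or 50 μM nitrocefin (read at 490 nm), monitored 1 min 30 s. Initial rate taken as % of DMSO control. Top concentration in triplicate; eight-point half-log curves in triplicate where inhibition exceeded 40%.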
# Homo sapiens [9] = species: Homo sapiens; assay: Inhibition of MDH (unknown origin) using oxaloacetic acid as substrate at 3.8 uM preincubated with compound for 5 mins followed by substrate addition and measured after 1.5 min in the presence of NADH by absorbance based plate reader analysis; settings: time 6.5 min
# In short: (§5)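 MDH assay at room temperature in 50 mM KPi, pH 7.0, with 1% v/v DMSO final. Compound preincubated 5 min with 2 nM enzyme. Reaction started with 200 μM NADH plus 200 μM oxaloacetic acid, and absorbance followed at 340 nm for 1 min 30 s. Initial rate divided by the DMSO control rate. Single top concentration in triplicate; eight-point half-log curves in triplicate where inhibition exceeded 40%.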
# Homo sapiens [10] = species: Homo sapiens; assay: Inhibition of MDH (unknown origin) using oxaloacetic acid as substrate at 3.8 uM preincubated with compound for 5 mins followed by substrate addition and measured after 1.5 min in the presence of NADH and 0.01% Triton-X 100 by absorbance based plate reader analysis; settings: time 6.5 min
# In short: (§6)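 Detergent-reversal MDH assay: 50 mM KPi, pH 7.0, with 1% v/v DMSO and 0.01% v/v Triton X-100. Enzyme at 2 nM preincubated 5 min with compound, then started with 200 μM NADH plus 200 μM oxaloacetate. A340 read for 1 min 30 s, rate normalised to DMSO control. Eight-point half-log curves in triplicate.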
# Bacteria [11] = assay: Inhibition of beta-lactamase AmpC (unknown origin) at 3.8 uM pre-incubated with compound for 5 mins followed by substrate addition and measured after 1.5 mins in the presence of 0.01% Triton-X 100 by absorbance based plate reader analysis
# In short: (§7)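 AmpC detergent-reversal assay: 50 mM KPi, pH 7.0, with 1% v/v DMSO and 0.01% v/v Triton X-100. Enzyme at 2 nM preincubated 5 min with compound, then 50 μM CENTA (405 nm) or nitrocefin (490 nm) added. Absorbance followed for 1 min 30 s and rate normalised to DMSO. Eight-point half-log curves in triplicate.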
# Bacteria [12] = assay: Inhibition of beta-lactamase AmpC (unknown origin) pre-incubated with compound for 5 mins followed by substrate addition and measured after 1.5 mins by absorbance based plate reader analysis; settings: time 6.5 min; in short: as §4
# [13] = target: Replicase polyprotein 1ab (Severe acute respiratory syndrome coronavirus 2) (UniProt P0DTD1); assay: Non-covalent inhibition of N-terminal 6His/SUMO-tagged SARS-CoV-2 NSP14 expressed in Escherichia coli Rosetta 2 (DE3) PlysS cells using 5'GpppACCCCCCCCC-Biotin 3' and 3H-SAM as substrates at 10 fold IC50 concentration incubated for 60 mins by rapid dilution method; in short: as §1
# [14] = target: Replicase polyprotein 1ab (Severe acute respiratory syndrome coronavirus 2) (UniProt P0DTD1); assay: Competitive inhibition of N-terminal 6His/SUMO-tagged SARS-CoV-2 NSP14 expressed in Escherichia coli Rosetta 2 (DE3) PlysS cells using 5'GpppACCCCCCCCC-Biotin 3' and 3H-SAM as substrates at increasing concentration incubated for 30 mins by TopCount scintillation proximity assay
# In short: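 Competition pattern read from IC50 shifts. […] Separately, SAM fixed at 1.25 μM (5× Km) with RNA varied up to 0.5 μM (10× Km). A linear rise of IC50 with substrate concentration was taken as competitive inhibition.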
# [15] = target: Histone-lysine N-methyltransferase SUV39H1 (Homo sapiens) (UniProt O43463); assay: Inhibition of human SUV39H1 using Biotin-tagged histone H3 and 3H-SAM as substrate at 6 uM incubated for 1 hrs by TopCount scintillation proximity assay relative to control
# [16] = target: T1, Histone-lysine N-methyltransferase, H3 lysine-79 specific (Homo sapiens, UniProt Q8TEK3); assay: Inhibition of human DOT1L using chicken nucleosome and 3H-SAM as substrate at 6 uM incubated for 1 hrs by TopCount scintillation proximity assay relative to control
# [17] = target: Histone-lysine N-methyltransferase SMYD3 (Homo sapiens) (UniProt Q9H7B4); assay: Inhibition of human SMYD3 using biotin-tagged MAP3K2 and 3H-SAM as substrate at 6 uM incubated for 1 hrs by TopCount scintillation proximity assay relative to control
# [18] = target: RNA 5'-monophosphate methyltransferase (Homo sapiens) (UniProt Q7Z5W3); assay: Inhibition of human BCDIN3D using biotin-tagged microRNA-145 and 3H-SAM as substrate at 6 uM incubated for 1 hrs by TopCount scintillation proximity assay relative to control
# [19] = target: T2, Protein arginine N-methyltransferase 3 (Homo sapiens, UniProt O60678); assay: Inhibition of human PRMT3 using biotin-tagged Histone H4 and 3H-SAM as substrate at 6 uM incubated for 1 hrs by TopCount scintillation proximity assay relative to control
# [20] = target: Protein arginine N-methyltransferase 9 (Homo sapiens) (UniProt Q6P2P2); assay: Inhibition of human PRMT9 using biotin-tagged SAP145 and 3H-SAM as substrate at 6 uM incubated for 1 hrs by TopCount scintillation proximity assay relative to control
# [21] = target: T3, Protein arginine N-methyltransferase 1 (Homo sapiens, UniProt Q99873); assay: Inhibition of human PRMT1 using biotin-tagged Histone H4 and 3H-SAM as substrate at 6 uM incubated for 1 hrs by TopCount scintillation proximity assay relative to control
# Target sequence in this assay (Q99873 whole entry, looked up): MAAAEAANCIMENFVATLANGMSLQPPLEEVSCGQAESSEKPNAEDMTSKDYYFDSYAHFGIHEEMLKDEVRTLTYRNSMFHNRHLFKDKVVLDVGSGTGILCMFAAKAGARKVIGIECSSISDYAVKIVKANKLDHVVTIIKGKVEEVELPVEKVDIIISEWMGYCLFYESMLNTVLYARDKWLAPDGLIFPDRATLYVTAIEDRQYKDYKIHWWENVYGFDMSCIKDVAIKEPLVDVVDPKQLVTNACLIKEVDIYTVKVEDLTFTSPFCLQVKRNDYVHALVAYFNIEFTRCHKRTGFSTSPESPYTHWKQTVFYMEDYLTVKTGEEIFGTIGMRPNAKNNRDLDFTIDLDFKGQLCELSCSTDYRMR
# [22] = target: T4, Histone-lysine N-methyltransferase 2A (Homo sapiens, UniProt Q03164); assay: Inhibition of human MLL1 using biotin-tagged Histone H3 and 3H-SAM as substrate at 6 uM incubated for 1 hrs by TopCount scintillation proximity assay relative to control
# [23] = target: Histone-lysine N-methyltransferase EHMT1 (Homo sapiens) (UniProt Q9H9B1); assay: Inhibition of human GLP using biotin-tagged Histone H3 and 3H-SAM as substrate at 6 uM incubated for 1 hrs by TopCount scintillation proximity assay relative to control
# [24] = target: Histone-lysine N-methyltransferase SUV39H1 (Homo sapiens, UniProt O43463); assay: Inhibition of human SUV39H1 using Biotin-tagged histone H3 and 3H-SAM as substrate incubated for 1 hrs by TopCount scintillation proximity assay
# In short: (§8)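 Radiometric human methyltransferase assay. Enzymes showing >50% inhibition at a 10 μM single-point screen went on to concentration–response in triplicate to derive IC50.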
# [25] = target: T1, Histone-lysine N-methyltransferase, H3 lysine-79 specific; assay: Inhibition of human DOT1L using chicken nucleosome and 3H-SAM as substrate incubated for 1 hrs by TopCount scintillation proximity assay; in short: as §2
# [26] = target: Histone-lysine N-methyltransferase SMYD3 (Homo sapiens, UniProt Q9H7B4); assay: Inhibition of human SMYD3 using biotin-tagged MAP3K2 and 3H-SAM as substrate incubated for 1 hrs by TopCount scintillation proximity assay; in short: as §8
# [27] = target: RNA 5'-monophosphate methyltransferase (Homo sapiens, UniProt Q7Z5W3); assay: Inhibition of human BCDIN3D using biotin-tagged microRNA-145 and 3H-SAM as substrate incubated for 1 hrs by TopCount scintillation proximity assay; in short: as §2
# [28] = target: T2, Protein arginine N-methyltransferase 3; assay: Inhibition of human PRMT3 using biotin-tagged Histone H4 and 3H-SAM as substrate incubated for 1 hrs by TopCount scintillation proximity assay; in short: as §2
# [29] = target: Protein arginine N-methyltransferase 9 (Homo sapiens, UniProt Q6P2P2); assay: Inhibition of human PRMT9 using biotin-tagged SAP145 and 3H-SAM as substrate incubated for 1 hrs by TopCount scintillation proximity assay; in short: as §2
# [30] = target: T3, Protein arginine N-methyltransferase 1; assay: Inhibition of human PRMT1 using biotin-tagged Histone H4 and 3H-SAM as substrate incubated for 1 hrs by TopCount scintillation proximity assay; in short: as §2
# Target sequence in this assay (Q99873 whole entry): as the sequence (Q99873 whole entry, looked up) above
# [31] = target: T4, Histone-lysine N-methyltransferase 2A; assay: Inhibition of human MLL1 using biotin-tagged Histone H3 and 3H-SAM as substrate incubated for 1 hrs by TopCount scintillation proximity assay; in short: as §2
# Homo sapiens [32] = species: Homo sapiens; assay: Inhibition of MDH (unknown origin) using oxaloacetic acid as substrate preincubated with compound for 5 mins followed by substrate addition and measured after 1.5 min in the presence of NADH by absorbance based plate reader analysis; settings: time 6.5 min; in short: as §5
# [33] = Aggregation property of the compound in KPi buffer at pH 7.0 assessed as formation of colloid-like particles by dynamic light scattering analysis; assay type: physicochemical; in short: as §3
# Homo sapiens [34] = species: Homo sapiens; assay: Inhibition of MDH (unknown origin) using oxaloacetic acid as substrate preincubated with compound for 5 mins followed by substrate addition and measured after 1.5 min in the presence of NADH and 0.01% Triton-X 100 by absorbance based plate reader analysis; settings: time 6.5 min; in short: as §6
# Bacteria [35] = assay: Inhibition of beta-lactamase AmpC (unknown origin) pre-incubated with compound for 5 mins followed by substrate addition and measured after 1.5 mins in the presence of 0.01% Triton-X 100 by absorbance based plate reader analysis; settings: time 6.5 min; in short: as §7
# T4 sequence (Q03164 1-2718 limits assumed): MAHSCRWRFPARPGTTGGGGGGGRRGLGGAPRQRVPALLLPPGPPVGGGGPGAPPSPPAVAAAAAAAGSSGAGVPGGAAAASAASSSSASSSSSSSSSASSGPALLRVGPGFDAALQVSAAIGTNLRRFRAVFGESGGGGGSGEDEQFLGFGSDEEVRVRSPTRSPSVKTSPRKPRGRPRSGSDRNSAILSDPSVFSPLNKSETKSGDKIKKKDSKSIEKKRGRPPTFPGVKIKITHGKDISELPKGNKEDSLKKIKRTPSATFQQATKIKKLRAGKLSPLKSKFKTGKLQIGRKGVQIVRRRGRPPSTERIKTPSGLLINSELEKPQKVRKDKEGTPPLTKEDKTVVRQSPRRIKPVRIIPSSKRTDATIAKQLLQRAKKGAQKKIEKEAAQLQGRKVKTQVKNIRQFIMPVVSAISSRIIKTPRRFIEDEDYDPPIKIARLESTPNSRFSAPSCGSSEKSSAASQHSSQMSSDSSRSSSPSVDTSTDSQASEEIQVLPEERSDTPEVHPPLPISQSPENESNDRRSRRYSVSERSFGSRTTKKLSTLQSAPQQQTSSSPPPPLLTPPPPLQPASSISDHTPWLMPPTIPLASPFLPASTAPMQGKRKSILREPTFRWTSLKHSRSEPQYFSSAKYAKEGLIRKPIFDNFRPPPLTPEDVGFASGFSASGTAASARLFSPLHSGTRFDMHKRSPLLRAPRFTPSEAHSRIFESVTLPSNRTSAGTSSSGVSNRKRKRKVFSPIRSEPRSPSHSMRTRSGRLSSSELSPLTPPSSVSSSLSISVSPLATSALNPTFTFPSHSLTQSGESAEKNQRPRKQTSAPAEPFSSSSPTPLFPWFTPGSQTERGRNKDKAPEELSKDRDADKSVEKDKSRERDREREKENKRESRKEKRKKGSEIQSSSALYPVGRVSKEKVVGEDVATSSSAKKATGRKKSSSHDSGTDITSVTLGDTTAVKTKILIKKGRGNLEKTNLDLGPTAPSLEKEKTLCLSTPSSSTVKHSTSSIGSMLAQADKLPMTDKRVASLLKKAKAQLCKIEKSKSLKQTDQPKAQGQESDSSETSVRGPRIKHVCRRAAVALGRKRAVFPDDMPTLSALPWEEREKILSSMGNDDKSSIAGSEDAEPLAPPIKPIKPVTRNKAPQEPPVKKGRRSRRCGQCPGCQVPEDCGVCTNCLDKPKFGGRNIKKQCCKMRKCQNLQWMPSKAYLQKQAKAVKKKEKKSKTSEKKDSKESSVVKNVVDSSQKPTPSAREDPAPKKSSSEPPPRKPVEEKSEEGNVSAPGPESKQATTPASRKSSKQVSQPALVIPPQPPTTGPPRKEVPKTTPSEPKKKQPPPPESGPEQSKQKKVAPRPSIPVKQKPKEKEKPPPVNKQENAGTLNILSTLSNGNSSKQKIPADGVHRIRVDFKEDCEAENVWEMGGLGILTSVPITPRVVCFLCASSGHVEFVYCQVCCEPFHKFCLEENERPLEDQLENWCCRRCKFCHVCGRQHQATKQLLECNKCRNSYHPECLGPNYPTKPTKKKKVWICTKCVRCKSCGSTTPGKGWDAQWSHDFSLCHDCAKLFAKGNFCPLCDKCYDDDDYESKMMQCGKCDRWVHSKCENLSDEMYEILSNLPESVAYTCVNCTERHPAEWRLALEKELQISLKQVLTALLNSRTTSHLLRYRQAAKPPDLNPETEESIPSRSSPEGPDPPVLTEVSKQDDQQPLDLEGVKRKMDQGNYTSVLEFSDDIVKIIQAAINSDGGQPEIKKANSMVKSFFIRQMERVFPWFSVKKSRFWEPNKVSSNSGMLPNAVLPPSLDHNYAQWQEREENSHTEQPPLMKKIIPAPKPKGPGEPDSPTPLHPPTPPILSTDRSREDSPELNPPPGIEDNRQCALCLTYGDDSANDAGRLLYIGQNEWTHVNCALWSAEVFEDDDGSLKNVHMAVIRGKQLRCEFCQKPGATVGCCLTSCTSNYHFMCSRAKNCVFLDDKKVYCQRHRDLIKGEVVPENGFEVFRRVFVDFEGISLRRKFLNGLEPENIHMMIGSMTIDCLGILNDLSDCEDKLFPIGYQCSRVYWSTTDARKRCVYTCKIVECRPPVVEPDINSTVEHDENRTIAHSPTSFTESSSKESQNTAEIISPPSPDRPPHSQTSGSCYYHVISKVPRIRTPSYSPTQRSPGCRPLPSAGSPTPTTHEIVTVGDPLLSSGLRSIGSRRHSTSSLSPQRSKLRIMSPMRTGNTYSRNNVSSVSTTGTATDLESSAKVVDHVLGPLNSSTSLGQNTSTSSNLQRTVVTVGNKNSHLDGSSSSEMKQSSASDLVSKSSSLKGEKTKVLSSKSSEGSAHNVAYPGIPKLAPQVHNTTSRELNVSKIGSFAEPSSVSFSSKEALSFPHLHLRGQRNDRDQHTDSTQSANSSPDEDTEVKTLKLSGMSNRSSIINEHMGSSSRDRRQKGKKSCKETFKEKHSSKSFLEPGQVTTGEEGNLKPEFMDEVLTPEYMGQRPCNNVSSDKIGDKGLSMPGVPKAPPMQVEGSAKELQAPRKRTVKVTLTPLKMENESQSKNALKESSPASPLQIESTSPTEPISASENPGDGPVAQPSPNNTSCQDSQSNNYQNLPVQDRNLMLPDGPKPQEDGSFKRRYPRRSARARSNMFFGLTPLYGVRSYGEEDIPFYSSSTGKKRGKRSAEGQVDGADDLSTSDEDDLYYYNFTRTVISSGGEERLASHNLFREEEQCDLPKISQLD
# T4 sequence (Q03164 2719-3969 limits assumed): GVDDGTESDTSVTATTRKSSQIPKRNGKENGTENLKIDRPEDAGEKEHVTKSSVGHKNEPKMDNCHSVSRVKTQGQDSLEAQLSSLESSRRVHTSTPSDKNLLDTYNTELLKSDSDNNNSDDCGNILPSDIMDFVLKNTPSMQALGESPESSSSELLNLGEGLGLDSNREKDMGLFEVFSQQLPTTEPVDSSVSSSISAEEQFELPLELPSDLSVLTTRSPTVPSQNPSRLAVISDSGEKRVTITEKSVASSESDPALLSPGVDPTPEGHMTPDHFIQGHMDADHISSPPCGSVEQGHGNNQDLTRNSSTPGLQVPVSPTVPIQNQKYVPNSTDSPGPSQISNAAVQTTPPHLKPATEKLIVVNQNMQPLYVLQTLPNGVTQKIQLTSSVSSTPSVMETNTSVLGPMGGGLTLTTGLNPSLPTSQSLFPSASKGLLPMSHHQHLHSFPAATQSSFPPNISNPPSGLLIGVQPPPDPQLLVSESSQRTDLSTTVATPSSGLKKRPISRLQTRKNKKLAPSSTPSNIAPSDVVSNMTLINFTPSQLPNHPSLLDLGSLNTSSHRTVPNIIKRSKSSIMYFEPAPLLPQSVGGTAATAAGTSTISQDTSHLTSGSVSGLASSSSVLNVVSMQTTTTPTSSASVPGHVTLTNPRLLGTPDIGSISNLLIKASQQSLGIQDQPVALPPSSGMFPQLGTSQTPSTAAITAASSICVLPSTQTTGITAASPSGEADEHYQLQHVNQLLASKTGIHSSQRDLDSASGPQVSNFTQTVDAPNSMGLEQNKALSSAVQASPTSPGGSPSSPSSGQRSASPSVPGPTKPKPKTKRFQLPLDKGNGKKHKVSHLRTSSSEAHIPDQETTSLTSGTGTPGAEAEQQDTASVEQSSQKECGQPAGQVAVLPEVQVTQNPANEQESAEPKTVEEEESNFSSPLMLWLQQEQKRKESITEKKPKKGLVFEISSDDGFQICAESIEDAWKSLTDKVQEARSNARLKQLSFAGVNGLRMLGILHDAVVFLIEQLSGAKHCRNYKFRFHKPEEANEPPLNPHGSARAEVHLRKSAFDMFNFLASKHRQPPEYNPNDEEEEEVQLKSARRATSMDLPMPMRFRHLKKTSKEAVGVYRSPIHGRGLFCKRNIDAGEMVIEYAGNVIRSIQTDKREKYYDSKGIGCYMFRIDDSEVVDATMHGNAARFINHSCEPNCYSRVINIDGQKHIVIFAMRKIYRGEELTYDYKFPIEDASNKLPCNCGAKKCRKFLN
# Chain of Histone-lysine N-methyltransferase SUV39H1 (O43463 whole entry): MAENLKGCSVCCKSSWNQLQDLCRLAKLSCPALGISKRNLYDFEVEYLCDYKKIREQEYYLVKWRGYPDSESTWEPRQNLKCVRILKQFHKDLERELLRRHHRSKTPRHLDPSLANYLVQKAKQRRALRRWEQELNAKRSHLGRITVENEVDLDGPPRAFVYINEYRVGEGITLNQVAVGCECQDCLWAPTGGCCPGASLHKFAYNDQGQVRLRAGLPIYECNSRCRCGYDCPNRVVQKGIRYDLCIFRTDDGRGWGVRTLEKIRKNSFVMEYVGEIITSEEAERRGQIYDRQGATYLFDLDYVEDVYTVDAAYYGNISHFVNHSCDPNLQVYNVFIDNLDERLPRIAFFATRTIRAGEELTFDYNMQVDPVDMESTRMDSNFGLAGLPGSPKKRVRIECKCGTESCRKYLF
# Chain of Histone-lysine N-methyltransferase SUV39H1 (Homo sapiens) (O43463 whole entry): as above
smiles,measurement,setting,value
N#Cc1ccc(NC(=O)c2cc(C=O)n3c2CCCC3)c2cc(O)ccc12,IC50,[1],8 µM
same,inhibition,[2],> 50%
same,Activity,[3],Active
same,inhibition,[4],Active
same,IC50,[5],30 µM
same,IC50,[6],14 µM
same,Activity,[7],Active
same,inhibition,Bacteria [8],Active
same,inhibition,Homo sapiens [9],Active
same,inhibition,Homo sapiens [10],inactive
same,inhibition,Bacteria [11],inactive
O=C(COC(=O)c1cc(-c2ccoc2)n[nH]1)Nc1ccc(Br)cc1,inhibition,Bacteria [12],inactive
same,inhibition,[13],Active
same,IC50,[1],2.2 µM
same,inhibition,[14],Active
same,inhibition,[15],> 50%
same,inhibition,[16],> 50%
same,inhibition,[17],> 50%
same,inhibition,[18],> 50%
same,inhibition,[19],> 50%
same,inhibition,[20],> 50%
same,inhibition,[21],> 50%
same,inhibition,[22],> 50%
same,inhibition,[23],> 50%
same,IC50,[6],26 µM
same,IC50,[24],4 µM
same,IC50,[25],7 µM
same,IC50,[26],8 µM
same,IC50,[27],11 µM
same,IC50,[28],11 µM
same,IC50,[29],11 µM
same,IC50,[30],15 µM
same,IC50,[31],16 µM
same,inhibition,Homo sapiens [32],Active
same,Activity,[33],Active
same,inhibition,Homo sapiens [34],inactive
same,inhibition,Bacteria [35],inactive
